Assays:
[1] = biological target: T1, Oxytocin receptor (Rattus norvegicus, UniProt P70536); assay: Inhibition of radioligand [3H]oxytocin binding at the oxytocin (OT) receptor in rat uterine tissue
T1 sequence (P70536 whole entry): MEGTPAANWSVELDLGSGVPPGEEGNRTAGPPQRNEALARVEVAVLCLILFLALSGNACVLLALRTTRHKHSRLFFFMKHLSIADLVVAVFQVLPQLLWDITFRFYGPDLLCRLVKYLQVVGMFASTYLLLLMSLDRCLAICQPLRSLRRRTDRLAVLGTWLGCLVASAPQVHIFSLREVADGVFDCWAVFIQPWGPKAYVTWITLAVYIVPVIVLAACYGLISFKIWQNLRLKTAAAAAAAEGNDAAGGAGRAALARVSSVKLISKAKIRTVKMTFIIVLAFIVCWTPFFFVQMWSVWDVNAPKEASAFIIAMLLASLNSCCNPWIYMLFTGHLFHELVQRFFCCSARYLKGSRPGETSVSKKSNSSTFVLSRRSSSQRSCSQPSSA
In short: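 Uteri taken from rats given diethylstilbestrol dipropionate (0.3 mg/kg ip, 18–24 h before), crude membranes. 1 nM [3H]OT (30–60 Ci/mmol), equilibrium 60 min at 22 °C in 50 mM Tris-HCl, 5 mM MgCl2, 0.1% BSA, pH 7.4. Nonspecific binding with 1 mM unlabeled OT. Filtered on glass fiber. Initial single-concentration screen, then IC50 from seven concentrations by linear regression.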

[2] = biological target: Vasopressin V1 receptor (Rattus norvegicus, UniProt P48974+P30560); assay: Inhibition of radioligand [3H]AVP binding to the vasopressin V1 receptor in rat liver tissue
In short: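 Crude membranes from male rat liver (V1 sites) competed with 1 nM [3H]AVP (80–90 Ci/mmol). Equilibrium 30 min, 30 °C, buffer 100 mM Tris-HCl, 5 mM MgCl2, 0.1% BSA, 50 μM PMSF, 50 μg/mL bacitracin, pH 8.0. 10 μM unlabeled AVP for nonspecific binding. Filtration through glass-fiber filters. IC50 from linear regression over seven concentrations.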

[3] = biological target: Vasopressin V2 receptor (Rattus norvegicus, UniProt Q00788); assay: Inhibition of radioligand [3H]-AVP binding to the vasopressin V2 receptor in rat kidney tissue
In short: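 [3H]AVP (80–90 Ci/mmol) at 2 nM competed on crude membranes from male rat kidney medulla (V2 sites). Equilibrium 30 min at 30 °C in 100 mM Tris-HCl, 5 mM MgCl2, 0.1% BSA, 50 μM PMSF, 50 μg/mL bacitracin, pH 8.0. Nonspecific binding with 10 μM unlabeled AVP. Glass-fiber filtration. IC50 by linear regression of % inhibition vs log concentration, seven concentrations.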

Sequence of Vasopressin V2 receptor (Q00788 whole entry): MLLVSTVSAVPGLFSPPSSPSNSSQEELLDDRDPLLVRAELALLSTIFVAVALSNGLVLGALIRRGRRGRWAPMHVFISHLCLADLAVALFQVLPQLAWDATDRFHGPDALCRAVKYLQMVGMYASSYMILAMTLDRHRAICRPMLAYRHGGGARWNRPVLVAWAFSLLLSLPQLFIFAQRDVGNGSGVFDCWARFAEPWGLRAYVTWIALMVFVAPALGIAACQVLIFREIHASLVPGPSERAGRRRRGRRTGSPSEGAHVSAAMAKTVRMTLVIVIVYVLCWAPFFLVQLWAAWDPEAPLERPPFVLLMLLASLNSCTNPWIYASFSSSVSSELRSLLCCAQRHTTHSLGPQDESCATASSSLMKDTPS

SMILES | IC50 [1] | IC50 [2] | IC50 [3]
CC1(C)[C@@H]2CC[C@@]1(CS(=O)(=O)N1CCC3(CCc4ccccc43)CC1)[C@@H](NC(=O)CCN)C2 | 140 nM | 1000 nM | 9600 nM
CC1NC(=O)N([C@H]2C[C@H]3CC[C@]2(CS(=O)(=O)N2CCC4(CCc5ccccc54)CC2)C3(C)C)C1=O (stereo not given in full) | 14 nM | 710 nM | 2100 nM
CC(C(=O)N[C@H]1C[C@H]2CC[C@]1(CS(=O)(=O)N1CCC3(CCc4ccccc43)CC1)C2(C)C)c1cn(C)cn1 (stereo not given in full) | 60 nM | 3000 nM | > 3000 nM
CC1(C)[C@@H]2CC[C@@]1(CS(=O)(=O)N1CCC3(CCc4ccccc43)CC1)[C@@H](N1C(=O)C3CCC(=N)N3C1=O)C2 (stereo not given in full) | 21 nM | 1100 nM | 3800 nM
CC1(C)[C@@H]2CC[C@@]1(CS(=O)(=O)N1CCC3(CCc4ccccc43)CC1)[C@@H](NC(=O)[C@H](N)CCC(N)=O)C2 | 12 nM | 2300 nM | 5100 nM
CC1(C)[C@@H]2CC[C@@]1(CS(=O)(=O)N1CCC3(CCc4ccccc43)CC1)[C@@H](N1CCNC1=O)C2 | 100 nM | > 300 nM | > 3000 nM
CC1(C)[C@@H]2CC[C@@]1(CS(=O)(=O)N1CCC3(C=Cc4ccccc43)CC1)[C@@](O)(CNC(=O)[C@@H](N)CCC(N)=O)C2 | 90 nM | > 300 nM | 3000 nM
CC(C)[C@@H](N)C(=O)N[C@H]1C[C@H]2CC[C@]1(CS(=O)(=O)N1CCC3(CCc4ccccc43)CC1)C2(C)C | 110 nM | 3000 nM | > 3000 nM
CC1(C)[C@@H]2CC[C@@]1(CS(=O)(=O)N1CCC3(CCc4ccccc43)CC1)[C@@H](NC(=O)CC1CCCNC1)C2 (stereo not given in full) | 130 nM | 1500 nM | 12000 nM
CC1(C)[C@@H]2CC[C@@]1(CS(=O)(=O)N1CCC3(CCc4ccccc43)CC1)[C@@H](NC(=O)Cc1ccncc1)C2 | 120 nM | > 1000 nM | 10000 nM
CC1(C)[C@@H]2CC[C@@]1(CS(=O)(=O)N1CCC3(CCc4ccccc43)CC1)[C@@H](NC(=O)[C@@H](N)CCC(N)=O)C2 | 55 nM | 2800 nM | 7900 nM
CC1(C)[C@@H]2CC[C@@]1(CS(=O)(=O)N1CCC3(CCc4ccccc43)CC1)[C@@H](N1C(=O)CCC1C(=O)O)C2 (stereo not given in full) | 270 nM | > 3000 nM | > 3000 nM
CC1(C)[C@@H]2CC[C@@]1(CS(=O)(=O)N1CCC3(C=Cc4ccccc43)CC1)[C@@](O)(CCNC(=O)CC1CN3CCC1CC3)C2 (stereo not given in full) | 100 nM | 640 nM | 6200 nM
CC1(C)[C@@H]2CC[C@@]1(CS(=O)(=O)N1CCC3(CCc4ccccc43)CC1)[C@@H](NC(=O)[C@@H](N)CCS(C)(=O)=O)C2 | 12 nM | 890 nM | 2400 nM
CC1(C)[C@@H]2CC[C@@]1(CS(=O)(=O)N1CCC3(C=Cc4ccccc43)CC1)[C@@](O)(CNC(=O)Cc1ccncc1)C2 | 35 nM | 480 nM | 5100 nM
CC1(C)[C@@H]2CC[C@@]1(CS(=O)(=O)N1CCC3(CCc4ccccc43)CC1)[C@@H](NC(=O)C1CNC(=O)N1)C2 (stereo not given in full) | 92 nM | > 3000 nM | > 3000 nM
CC1(C)[C@@H]2CC[C@@]1(CS(=O)(=O)N1CCC3(CCc4ccccc43)CC1)[C@@H](NC(=O)C1CN3CCC1CC3)C2 (stereo not given in full) | 29 nM | 530 nM | 5500 nM
CC1(C)[C@@H]2CC[C@@]1(CS(=O)(=O)N1CCC3(CCc4ccccc43)CC1)[C@@H](N1CCC(N)C1=O)C2 (stereo not given in full) | 60 nM | 1700 nM | 5500 nM
CC1(C)[C@H]2CC[C@]1(CS(=O)(=O)N1CCC3(CCc4ccccc43)CC1)[C@H](NC(=O)Cc1c[nH]cn1)C2 | 1200 nM | > 3000 nM | > 3000 nM
CC1(C)[C@@H]2CC[C@@]1(CS(=O)(=O)N1CCC3(C=Cc4ccccc43)CC1)[C@@](O)(CNC(=O)c1ccncc1)C2 | 180 nM | 1200 nM | 10000 nM

SMILES | IC50 [1] | IC50 [2] | IC50 [3]
CC1(C)[C@@H]2CC[C@@]1(CS(=O)(=O)N1CCC3(CCc4ccccc43)CC1)/C(=N\O)C2 | 450 nM | 3200 nM | 13000 nM
CC1(C)[C@@H]2CC[C@@]1(CS(=O)(=O)N1CCC3(CCc4ccccc43)CC1)[C@@H](NC(=O)CCCc1ccccc1)C2 | 570 nM | > 1000 nM | > 10000 nM
CC1(C)[C@@H]2CC[C@@]1(CS(=O)(=O)N1CCC3(CCc4ccccc43)CC1)[C@@H](N1C(=O)NC(CC(=O)O)C1=O)C2 (stereo not given in full) | 50 nM | 1900 nM | 4100 nM
CCN(CC)C(CCS(C)(=O)=O)C(=O)N[C@H]1C[C@H]2CC[C@]1(CS(=O)(=O)N1CCC3(CCc4ccccc43)CC1)C2(C)C (stereo not given in full) | 30 nM | 2100 nM | 1500 nM
CC1(C)[C@@H]2CC[C@@]1(CS(=O)(=O)N1CCC3(CCc4ccccc43)CC1)[C@@H](N1C(=O)CN(CC#N)C1=O)C2 | 4.2 nM | 530 nM | 1700 nM
CC1(C)[C@@H]2CC[C@@]1(CS(=O)(=O)N1CCC3(CCc4ccccc43)CC1)[C@@H](NC(=O)C(N)CCC#N)C2 (stereo not given in full) | 46 nM | 1400 nM | 6500 nM
CN1CC(=O)N([C@H]2C[C@H]3CC[C@]2(CS(=O)(=O)N2CCC4(CCc5ccccc54)CC2)C3(C)C)C1=O | 14 nM | 960 nM | 2700 nM
CC(=O)NC[C@@]1(O)C[C@H]2CC[C@]1(CS(=O)(=O)N1CCC3(C=Cc4ccccc43)CC1)C2(C)C | 130 nM | > 1000 nM | 10000 nM
CC(C)C[C@@H](N)C(=O)N[C@H]1C[C@H]2CC[C@]1(CS(=O)(=O)N1CCC3(CCc4ccccc43)CC1)C2(C)C | 580 nM | > 3000 nM | > 3000 nM
CC1(C)[C@@H]2CC[C@@]1(CS(=O)(=O)N1CCC3(CCc4ccccc43)CC1)[C@@H](NC(=O)C(CCS(C)(=O)=O)NC(=O)CN)C2 (stereo not given in full) | 4.1 nM | 440 nM | 1100 nM
CC1(C)[C@@H]2CC[C@@]1(CS(=O)(=O)N1CCC3(CCc4ccccc43)CC1)[C@@H](N1C(=O)NC(CNc3n[nH]c(N)n3)C1=O)C2 (stereo not given in full) | 6.7 nM | 120 nM | 450 nM
Cn1cnc(CC(=O)N(CCS(C)(=O)=O)[C@H]2C[C@H]3CC[C@]2(CS(=O)(=O)N2CCC4(CCc5ccccc54)CC2)C3(C)C)c1 | 6 nM | 320 nM | 650 nM
CC(=O)N[C@@H]1C[C@H]2CC[C@]1(CS(=O)(=O)N1CCC3(CCc4ccccc43)CC1)C2(C)C | 1200 nM | 10000 nM | > 10000 nM
CC1(C)[C@@H]2CC[C@@]1(CS(=O)(=O)N1CCC3(CCc4ccccc43)CC1)[C@@H](NC(=O)Cc1nnn[nH]1)C2 | 220 nM | > 3000 nM | > 3000 nM
CC1(C)[C@@H]2CC[C@@]1(CS(=O)(=O)N1CCC3(CCc4ccccc43)CC1)[C@@H](NC(=O)C(N)CCS(N)(=O)=O)C2 (stereo not given in full) | 38 nM | 4000 nM | 6700 nM
CC1(C)[C@@H]2CC[C@@]1(CS(=O)(=O)N1CCC3(CCc4ccccc43)CC1)[C@@H](NC(=O)[C@H](N)Cc1c[nH]cn1)C2 | 45 nM | 1500 nM | 5500 nM
CN(C)[C@H](Cc1c[nH]cn1)C(=O)N[C@H]1C[C@H]2CC[C@]1(CS(=O)(=O)N1CCC3(CCc4ccccc43)CC1)C2(C)C | 49 nM | 1700 nM | 3400 nM
CC1(C)[C@@H]2CC[C@@]1(CS(=O)(=O)N1CCC3(CCc4ccccc43)CC1)[C@@H](NC(=O)CCn1ccnc1)C2 | 140 nM | > 3000 nM | > 3000 nM
CC1(C)[C@@H]2CC[C@@]1(CS(=O)(=O)N1CCC3(CCc4ccccc43)CC1)[C@@H](NC(=O)CCc1cccnc1)C2 | 180 nM | > 3000 nM | > 3000 nM
CC1(C)[C@@H]2CC[C@@]1(CS(=O)(=O)N1CCC3(CCc4ccccc43)CC1)[C@@H](NC(=O)Cn1cnnn1)C2 | 140 nM | > 1000 nM | 10000 nM
